Measured values: the M2OR odorant receptor database

How the values were obtained:
Conditions in all cases: stereoisomer not certain
UniProt L7MU75 = target: T1, UniProt L7MU75
T1 sequence (whole entry): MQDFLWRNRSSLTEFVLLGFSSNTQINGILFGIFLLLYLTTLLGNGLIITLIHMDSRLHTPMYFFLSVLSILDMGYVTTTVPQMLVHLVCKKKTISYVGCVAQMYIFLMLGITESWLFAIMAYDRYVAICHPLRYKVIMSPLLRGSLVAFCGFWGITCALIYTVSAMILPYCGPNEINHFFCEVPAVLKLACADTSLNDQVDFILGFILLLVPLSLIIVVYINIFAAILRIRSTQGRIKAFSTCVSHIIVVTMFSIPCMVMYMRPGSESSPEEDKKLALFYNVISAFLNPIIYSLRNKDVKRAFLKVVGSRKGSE
How it was run: (§1)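 Each entry records the cell line, G-protein, co-transfected protein and tags used. Methods varied with the source, often transient luciferase assays in mammalian cell lines. A receptor–molecule pair is called responsive (active) if the original authors judged its signal statistically different from baseline and non-responsive (inactive) otherwise.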

UniProt L7N210 = target: T2, UniProt L7N210
T2 sequence (whole entry): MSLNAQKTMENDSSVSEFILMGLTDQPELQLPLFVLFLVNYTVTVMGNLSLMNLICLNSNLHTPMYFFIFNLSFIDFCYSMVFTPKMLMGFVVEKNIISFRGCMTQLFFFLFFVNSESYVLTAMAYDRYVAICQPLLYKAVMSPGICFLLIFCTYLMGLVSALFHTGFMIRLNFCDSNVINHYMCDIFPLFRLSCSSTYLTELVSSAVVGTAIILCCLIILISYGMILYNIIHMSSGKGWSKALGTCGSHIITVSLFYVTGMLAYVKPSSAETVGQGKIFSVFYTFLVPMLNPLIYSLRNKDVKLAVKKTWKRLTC
How it was run: as §1

UniProt Q3KPB0 = target: T3, UniProt Q3KPB0
T3 sequence (whole entry): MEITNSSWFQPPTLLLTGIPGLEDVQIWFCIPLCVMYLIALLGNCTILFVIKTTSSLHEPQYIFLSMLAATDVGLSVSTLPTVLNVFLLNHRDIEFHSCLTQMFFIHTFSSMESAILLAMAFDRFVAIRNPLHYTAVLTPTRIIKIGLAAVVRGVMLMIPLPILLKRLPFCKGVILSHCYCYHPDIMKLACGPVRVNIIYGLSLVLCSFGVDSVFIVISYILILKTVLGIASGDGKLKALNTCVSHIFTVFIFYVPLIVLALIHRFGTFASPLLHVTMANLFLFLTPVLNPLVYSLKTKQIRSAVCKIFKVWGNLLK
How it was run: as §1

UniProt Q3U0P3 = target: T4, UniProt Q3U0P3
T4 sequence (whole entry): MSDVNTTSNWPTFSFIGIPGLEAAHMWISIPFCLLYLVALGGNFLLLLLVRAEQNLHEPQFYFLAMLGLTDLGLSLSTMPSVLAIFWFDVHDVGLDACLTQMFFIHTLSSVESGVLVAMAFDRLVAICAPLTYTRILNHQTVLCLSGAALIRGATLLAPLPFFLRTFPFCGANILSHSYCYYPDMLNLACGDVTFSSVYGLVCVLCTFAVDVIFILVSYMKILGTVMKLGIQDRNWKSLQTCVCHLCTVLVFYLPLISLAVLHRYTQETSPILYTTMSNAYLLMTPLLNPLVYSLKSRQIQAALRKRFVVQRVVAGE
How it was run: as §1

UniProt Q7TQU8 = target: T5, UniProt Q7TQU8
T5 sequence (whole entry): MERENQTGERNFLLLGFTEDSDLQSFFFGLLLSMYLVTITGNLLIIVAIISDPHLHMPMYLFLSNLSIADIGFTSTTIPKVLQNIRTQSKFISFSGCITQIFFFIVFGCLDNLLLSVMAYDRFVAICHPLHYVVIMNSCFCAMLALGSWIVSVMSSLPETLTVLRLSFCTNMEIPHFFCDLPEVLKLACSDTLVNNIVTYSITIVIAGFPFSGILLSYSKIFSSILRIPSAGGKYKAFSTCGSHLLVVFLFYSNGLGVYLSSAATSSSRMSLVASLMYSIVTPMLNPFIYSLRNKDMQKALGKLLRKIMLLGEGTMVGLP
How it was run: as §1

UniProt Q7TQV4 = target: T6, UniProt Q7TQV4
T6 sequence (whole entry): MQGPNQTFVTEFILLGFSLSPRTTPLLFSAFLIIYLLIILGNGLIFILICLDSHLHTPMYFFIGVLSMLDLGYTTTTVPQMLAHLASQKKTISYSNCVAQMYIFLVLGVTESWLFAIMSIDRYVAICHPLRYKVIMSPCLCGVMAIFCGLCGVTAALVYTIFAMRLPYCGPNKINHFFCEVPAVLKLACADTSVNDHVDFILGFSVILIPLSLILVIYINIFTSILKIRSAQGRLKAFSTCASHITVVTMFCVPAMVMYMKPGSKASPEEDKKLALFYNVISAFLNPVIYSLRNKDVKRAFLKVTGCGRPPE
How it was run: as §1

UniProt L7N0P5 = target: T7, UniProt L7N0P5
T7 sequence (whole entry): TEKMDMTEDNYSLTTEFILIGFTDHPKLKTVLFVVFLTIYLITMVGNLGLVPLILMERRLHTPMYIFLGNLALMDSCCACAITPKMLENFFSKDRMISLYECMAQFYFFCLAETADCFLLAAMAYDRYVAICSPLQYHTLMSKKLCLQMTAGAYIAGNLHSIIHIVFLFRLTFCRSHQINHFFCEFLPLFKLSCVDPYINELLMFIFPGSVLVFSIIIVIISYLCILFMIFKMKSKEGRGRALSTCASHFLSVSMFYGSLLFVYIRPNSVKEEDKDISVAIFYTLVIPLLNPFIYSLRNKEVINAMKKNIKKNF
How it was run: as §1

UniProt L7N1Y8 = target: UniProt L7N1Y8
How it was run: as §1

UniProt Q7TQR7 = target: UniProt Q7TQR7
How it was run: as §1

UniProt Q7TQR9 = target: UniProt Q7TQR9
How it was run: as §1

Sequence of UniProt Q7TQR7 (Q7TQR7 as listed by the source): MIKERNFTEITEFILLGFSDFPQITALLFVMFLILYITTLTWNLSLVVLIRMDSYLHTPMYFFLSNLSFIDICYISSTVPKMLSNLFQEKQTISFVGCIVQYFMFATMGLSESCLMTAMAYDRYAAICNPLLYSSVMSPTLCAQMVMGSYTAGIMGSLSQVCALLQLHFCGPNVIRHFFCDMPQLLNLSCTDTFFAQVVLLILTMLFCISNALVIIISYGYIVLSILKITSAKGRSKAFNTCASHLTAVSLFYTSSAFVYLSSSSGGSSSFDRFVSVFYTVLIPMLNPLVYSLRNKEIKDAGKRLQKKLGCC
Sequence of UniProt Q7TQR9 (Q7TQR9 as listed by the source): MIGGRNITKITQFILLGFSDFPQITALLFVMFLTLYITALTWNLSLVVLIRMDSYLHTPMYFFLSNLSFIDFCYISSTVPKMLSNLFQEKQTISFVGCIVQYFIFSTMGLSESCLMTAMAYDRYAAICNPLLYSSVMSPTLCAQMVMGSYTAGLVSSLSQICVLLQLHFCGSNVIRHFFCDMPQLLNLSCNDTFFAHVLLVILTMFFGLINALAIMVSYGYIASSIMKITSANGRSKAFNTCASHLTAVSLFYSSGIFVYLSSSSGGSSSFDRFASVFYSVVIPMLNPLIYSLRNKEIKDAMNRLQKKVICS
Sequence of UniProt L7N1Y8 (L7N1Y8 as listed by the source): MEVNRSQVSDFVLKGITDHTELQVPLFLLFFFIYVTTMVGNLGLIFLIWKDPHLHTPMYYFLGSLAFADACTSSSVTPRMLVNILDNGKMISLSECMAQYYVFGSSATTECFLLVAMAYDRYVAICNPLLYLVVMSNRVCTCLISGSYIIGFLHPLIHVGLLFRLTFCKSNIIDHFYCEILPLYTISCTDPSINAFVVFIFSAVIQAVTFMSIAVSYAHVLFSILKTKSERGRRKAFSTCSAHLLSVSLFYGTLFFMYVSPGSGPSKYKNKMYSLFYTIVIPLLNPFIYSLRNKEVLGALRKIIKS

Structure (SMILES): CCCCOC=O
- odorant receptor agonist call (UniProt L7MU75): inactive
- odorant receptor agonist call (UniProt L7N210): inactive
- odorant receptor agonist call (UniProt Q3KPB0): inactive
- odorant receptor agonist call (UniProt Q3U0P3): inactive
- odorant receptor agonist call (UniProt Q7TQU8): inactive
- odorant receptor agonist call (UniProt Q7TQV4): inactive

Structure (SMILES): Cc1cncc(C)n1
- odorant receptor agonist call (UniProt L7N0P5): active

Structure (SMILES): CC1=NC(C)C(C)S1 (centres undefined)
- odorant receptor agonist call (UniProt L7N0P5): active

Structure (SMILES): CCc1nccnc1OC
- odorant receptor agonist call (UniProt L7N0P5): active

Structure (SMILES): CC(=O)c1nccnc1C
- odorant receptor agonist call (UniProt L7N0P5): active

Structure (SMILES): C=C(C)C1CCC(C)C(=O)C1 (centres undefined)
- odorant receptor agonist call (UniProt L7MU75): inactive
- odorant receptor agonist call (UniProt L7N210): inactive
- odorant receptor agonist call (UniProt Q3KPB0): inactive
- odorant receptor agonist call (UniProt Q3U0P3): inactive
- odorant receptor agonist call (UniProt Q7TQU8): inactive
- odorant receptor agonist call (UniProt Q7TQV4): inactive

Structure (SMILES): COC1=C(C)OC(C)C1=O (centres undefined)
- odorant receptor agonist call (UniProt L7N0P5): inactive

Structure (SMILES): CCc1nccnc1C
- odorant receptor agonist call (UniProt L7N0P5): active

Structure (SMILES): CCCCCCCC(=O)[O-].[H+]
- odorant receptor agonist call (UniProt L7N210): inactive
- odorant receptor agonist call (UniProt Q7TQV4): inactive

Structure (SMILES): CCCCOC(=O)C(C)OC(=O)CCC (centres undefined)
- odorant receptor agonist call (UniProt L7N210): inactive
- odorant receptor agonist call (UniProt Q7TQV4): inactive

Structure (SMILES): CCC(C(=O)O)c1ccccc1 (centres undefined)
- odorant receptor agonist call (UniProt L7MU75): inactive
- odorant receptor agonist call (UniProt L7N210): inactive
- odorant receptor agonist call (UniProt Q7TQV4): inactive

Structure (SMILES): Cc1cnccn1
- odorant receptor agonist call (UniProt L7N0P5): active

Structure (SMILES): CC1CCc2nccnc21 (centres undefined)
- odorant receptor agonist call (UniProt L7N0P5): active

Structure (SMILES): CCc1cnc(C)c(C)n1
- odorant receptor agonist call (UniProt L7N0P5): inactive

Structure (SMILES): O=C1CCOc2ccccc21
- odorant receptor agonist call (UniProt L7N1Y8): active
- odorant receptor agonist call (UniProt L7N210): active
- odorant receptor agonist call (UniProt Q3KPB0): inactive
- odorant receptor agonist call (UniProt Q3U0P3): inactive
- odorant receptor agonist call (UniProt Q7TQU8): inactive
- odorant receptor agonist call (UniProt Q7TQV4): inactive

Structure (SMILES): CCCC(C)=O
- odorant receptor agonist call (UniProt L7MU75): inactive
- odorant receptor agonist call (UniProt L7N210): inactive
- odorant receptor agonist call (UniProt Q7TQV4): inactive

Structure (SMILES): CCCC(=O)C(C)=O
- odorant receptor agonist call (UniProt L7MU75): inactive
- odorant receptor agonist call (UniProt L7N210): inactive
- odorant receptor agonist call (UniProt Q3KPB0): inactive
- odorant receptor agonist call (UniProt Q3U0P3): inactive
- odorant receptor agonist call (UniProt Q7TQU8): inactive
- odorant receptor agonist call (UniProt Q7TQV4): inactive

Structure (SMILES): CC1CCCCCCCCCCCCC(=O)C1 (centres undefined)
- odorant receptor agonist call (UniProt Q7TQR7): inactive
- odorant receptor agonist call (UniProt Q7TQR9): inactive

Structure (SMILES): CCc1nccnc1C(C)=O
- odorant receptor agonist call (UniProt L7N0P5): active

Structure (SMILES): CCCCCCCO
- odorant receptor agonist call (UniProt L7MU75): inactive
- odorant receptor agonist call (UniProt L7N210): inactive
- odorant receptor agonist call (UniProt Q3KPB0): inactive
- odorant receptor agonist call (UniProt Q3U0P3): inactive
- odorant receptor agonist call (UniProt Q7TQU8): inactive
- odorant receptor agonist call (UniProt Q7TQV4): inactive

Structure (SMILES): CCC(=O)C(=O)CC
- odorant receptor agonist call (UniProt L7MU75): inactive
- odorant receptor agonist call (UniProt L7N210): inactive
- odorant receptor agonist call (UniProt Q3KPB0): inactive
- odorant receptor agonist call (UniProt Q3U0P3): inactive
- odorant receptor agonist call (UniProt Q7TQU8): inactive
- odorant receptor agonist call (UniProt Q7TQV4): inactive

Structure (SMILES): Cc1cnc(C)cn1
- odorant receptor agonist call (UniProt L7N0P5): active

Structure (SMILES): CCCCCC1=C(C)CCC1=O
- odorant receptor agonist call (UniProt L7MU75): inactive
- odorant receptor agonist call (UniProt L7N210): inactive
- odorant receptor agonist call (UniProt Q3KPB0): inactive
- odorant receptor agonist call (UniProt Q3U0P3): inactive
- odorant receptor agonist call (UniProt Q7TQU8): inactive
- odorant receptor agonist call (UniProt Q7TQV4): inactive

Structure (SMILES): O=C1Cc2ccccc2O1
- odorant receptor agonist call (UniProt L7N210): inactive
- odorant receptor agonist call (UniProt Q3KPB0): inactive
- odorant receptor agonist call (UniProt Q3U0P3): inactive
- odorant receptor agonist call (UniProt Q7TQU8): inactive
- odorant receptor agonist call (UniProt Q7TQV4): active

Structure (SMILES): CCCCCOC(=O)CCCCC
- odorant receptor agonist call (UniProt L7MU75): inactive
- odorant receptor agonist call (UniProt L7N210): inactive
- odorant receptor agonist call (UniProt Q3KPB0): inactive
- odorant receptor agonist call (UniProt Q3U0P3): inactive
- odorant receptor agonist call (UniProt Q7TQU8): inactive
- odorant receptor agonist call (UniProt Q7TQV4): inactive

Structure (SMILES): CCCCCCCCCS
- odorant receptor agonist call (UniProt L7MU75): inactive
- odorant receptor agonist call (UniProt L7N210): inactive
- odorant receptor agonist call (UniProt Q3KPB0): inactive
- odorant receptor agonist call (UniProt Q3U0P3): inactive
- odorant receptor agonist call (UniProt Q7TQU8): inactive
- odorant receptor agonist call (UniProt Q7TQV4): inactive

Structure (SMILES): CC(=O)c1cnccn1
- odorant receptor agonist call (UniProt L7N0P5): active

Structure (SMILES): CCCCCO
- odorant receptor agonist call (UniProt L7MU75): inactive
- odorant receptor agonist call (UniProt L7N210): inactive
- odorant receptor agonist call (UniProt Q7TQV4): inactive

Structure (SMILES): CCCCCCC(=O)[O-].[H+]
- odorant receptor agonist call (UniProt L7MU75): inactive
- odorant receptor agonist call (UniProt L7N210): inactive
- odorant receptor agonist call (UniProt Q7TQV4): inactive
